The pIC50 is the IC50 on a negative log10 scale, so that one unit is a factor of ten. Read a high pIC50 as a small IC50. The term Km denotes the concentration of substrate that gives half-maximal velocity.

Data on ten compounds can be found in ChEMBL document CHEMBL1145253, “Synthesis and evaluation of 3D templates based on a taxane skeleton to circumvent P-glycoprotein-associated multidrug resistance of cancer” (Bioorg Med Chem Lett, 2005).

pIC50: −log10 of the molar value.

In series [1] the test system is KB-G2. Briefly: Inhibitory concentration against KB-G2 cells. The following applies: Homo sapiens.
In series [2] the test system is KB 3-1. The series is described as follows: Inhibitory concentration against human KB-3-1 cells. The series is classed as functional, cell-based. The essentials: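 Cytotoxicity IC50 in two human KB lines: KB-G2, a multidrug-resistant line overexpressing P-glycoprotein (Val-185) and resistant to paclitaxel and vinblastine, and its parental drug-sensitive KB-3-1 line as the control. Both lines came from an outside academic lab.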

Series [3] has as its target ATP-dependent translocase ABCB1 (Homo sapiens, UniProt P08183). The series is described as follows: Michaelis-Menten constant for human P-glycoprotein expressed in Sf9 cells.

ATP-dependent translocase ABCB1, sequence (P08183 whole entry): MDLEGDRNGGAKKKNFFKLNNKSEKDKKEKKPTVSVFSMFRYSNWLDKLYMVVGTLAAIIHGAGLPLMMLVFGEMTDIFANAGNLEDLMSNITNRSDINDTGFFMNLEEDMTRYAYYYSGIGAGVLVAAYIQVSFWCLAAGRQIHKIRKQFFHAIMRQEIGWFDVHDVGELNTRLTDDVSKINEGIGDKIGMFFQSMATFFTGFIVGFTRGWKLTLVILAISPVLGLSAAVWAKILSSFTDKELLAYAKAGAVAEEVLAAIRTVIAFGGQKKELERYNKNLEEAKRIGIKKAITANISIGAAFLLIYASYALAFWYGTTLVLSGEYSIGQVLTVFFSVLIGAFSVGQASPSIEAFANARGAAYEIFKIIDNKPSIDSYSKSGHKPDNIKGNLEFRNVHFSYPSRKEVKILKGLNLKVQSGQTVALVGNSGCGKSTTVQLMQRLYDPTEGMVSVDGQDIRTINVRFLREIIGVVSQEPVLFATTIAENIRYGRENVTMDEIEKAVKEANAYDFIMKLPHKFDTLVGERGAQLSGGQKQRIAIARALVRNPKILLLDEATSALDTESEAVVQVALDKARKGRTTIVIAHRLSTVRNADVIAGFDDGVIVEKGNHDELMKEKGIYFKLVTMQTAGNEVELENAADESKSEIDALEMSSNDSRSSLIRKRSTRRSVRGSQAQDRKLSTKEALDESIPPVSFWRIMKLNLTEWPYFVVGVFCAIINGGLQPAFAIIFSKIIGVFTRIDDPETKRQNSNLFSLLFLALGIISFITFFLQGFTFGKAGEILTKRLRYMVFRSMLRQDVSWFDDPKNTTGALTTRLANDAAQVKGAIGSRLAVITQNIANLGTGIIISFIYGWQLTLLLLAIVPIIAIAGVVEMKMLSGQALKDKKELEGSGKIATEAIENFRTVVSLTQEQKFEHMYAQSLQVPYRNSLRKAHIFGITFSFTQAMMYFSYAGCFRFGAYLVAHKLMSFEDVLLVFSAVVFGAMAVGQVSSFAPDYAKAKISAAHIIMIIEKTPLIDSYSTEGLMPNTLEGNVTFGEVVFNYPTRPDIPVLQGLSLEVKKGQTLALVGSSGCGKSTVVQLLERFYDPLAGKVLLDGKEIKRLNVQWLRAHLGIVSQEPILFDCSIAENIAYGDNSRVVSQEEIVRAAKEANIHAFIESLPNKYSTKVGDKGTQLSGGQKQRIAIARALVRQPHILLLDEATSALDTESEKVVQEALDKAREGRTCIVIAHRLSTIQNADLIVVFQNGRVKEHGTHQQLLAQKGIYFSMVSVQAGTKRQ

For `COCOc1cccc2c1[C@@H]1OC(=O)O[C@]13CCC(C)=C(CO2)C3(C)C`, the pIC50 in series [1] and in series [2] was < 4.30 each time.

Consider `COCOc1ccc2c(c1)[C@@H]1OC(=O)O[C@]13CCC(C)=C(CO2)C3(C)C`, for which the negative-log IC50 (pIC50) in series [1] and in series [2] was < 4.30 throughout.

Turning to `CC1=C2CC(=O)c3ccccc3[C@@H]3OC(=O)O[C@@]3(CC1)C2(C)C`, the pIC50 in series [1] and in series [2] was < 4.30 each time.

As for `CC1=C2COc3ccccc3[C@@H]3OC(=O)O[C@@]3(CC1)C2(C)C`, the pIC50 in series [1] and in series [2] was < 4.30 in each case.

In the case of `CC1=C2COCc3ccccc3[C@@H]3OC(=O)O[C@@]3(CC1)C2(C)C`, the pIC50 in series [1] and in series [2] was < 4.30 each time.

For the compound `C=C1C2(C)CC[C@]3(OC(=O)O[C@H]3c3c(OCOC)cccc3C2=O)C1(C)C`, the negative-log IC50 (pIC50) in series [1] and in series [2] was < 4.30 throughout.

Take `COCOc1ccc2c(c1)[C@@H]1OC(=O)O[C@]13CCC(C)=C(COC2)C3(C)C`: the negative logarithm of the IC50 (pIC50) in series [1] and in series [2] was < 4.30 in each case.

As to `COCOc1ccc2c(c1)[C@@H]1OC(=O)O[C@]13CCC(C)=C(CC2=O)C3(C)C`, the pIC50 in series [1] and in series [2] was < 4.30 each time.

Turning to `COc1ccc(CCN(C)CCCC(C#N)(c2ccc(OC)c(OC)c2)C(C)C)cc1OC` (stereo not given), in series [3], the Michaelis-Menten constant (Km) turned out to be 2000 nM.

Regarding `CC(=O)O[C@H]1C(=O)[C@@]2(C)[C@H]([C@H](OC(=O)c3ccccc3)[C@]3(O)C[C@H](OC(=O)[C@H](O)[C@@H](NC(=O)c4ccccc4)c4ccccc4)C(C)=C1C3(C)C)[C@]1(OC(C)=O)CO[C@@H]1C[C@@H]2O` [PACLITAXEL], the pIC50 was 6.22 in series [1] and 8.68 in series [2]. Also, in series [3], the Km was determined as 700 nM.
